Experimental data as given in ChEMBL document CHEMBL5678806, “NMS-P937, an orally available, specific small-molecule polo-like kinase 1 inhibitor with antitumor activity in solid and hematologic malignancies” (Mol Cancer Ther, 2012).
Active and inactive are the calls of the source. No cut-off for these calls is given here.

Tests used:
[1] = Antiproliferative activity against human GBM-0627-GFD cells assessed as inhibition of cell growth incubated for 72 hrs by cell-titer glo assay; assay type: functional, cell-based
Method in brief: (§1)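 Cells seeded 10,000–30,000/cm² (adherent) or 100,000/mL (suspension) in medium with 10% fetal calf serum; after 24 h treated in duplicate with serial dilutions for 72 h. Viable cells read by CellTiter-Glo luminescence; IC50 from sigmoidal fit; at least two independent experiments.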

[2] = target: Tyrosine-protein kinase SYK (Homo sapiens, UniProt P43405); assay: Inhibition of N-terminal His6-tagged recombinant full-length human Syk expressed in baculovirus infected Sf21 cells assessed as residual activity at 1 uM relative to control
[3] = AUC in Beagle dog at 5 mg/kg, iv by LC-MS analysis; assay type: ADME, organism-based, Canis lupus familiaris; details: in vivo
SW-403 = assay: Antiproliferative activity against human SW403 cells assessed as inhibition of cell growth incubated for 72 hrs by cell-titer glo assay; assay type: functional, cell-based; details: SW-403, 72 h
A2780 [4] = assay: Induction of cell cycle arrest in human A2780 cells assessed as accumulation of cells at G2/M phase by measuring 4N DNA content incubated for 24 hrs by flow cytometry analysis; details: dose 20-200 nmol/L
SK-OV-3 = assay: Antiproliferative activity against human SK-OV-3 cells assessed as inhibition of cell growth incubated for 72 hrs by cell-titer glo assay; assay type: functional, cell-based; details: SK-OV-3, 72 h
NCI/ADR-RES = assay: Antiproliferative activity against human NCI/ADR-RES cells assessed as inhibition of cell growth incubated for 72 hrs by cell-titer glo assay; assay type: functional, cell-based
Method in brief: (§2)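 Cells from ATCC or ECACC, kept in supplier-recommended medium with 1% penicillin-streptomycin at 37°C, 5% CO₂. Seeded at 10,000–30,000/cm² (adherent) or 100,000/mL (nonadherent) in medium with 10% fetal calf serum. Dosed after 24 h in duplicate with serial dilutions. Viable cells read by CellTiter-Glo 72 h later. IC50 from sigmoidal fit. At least two independent experiments.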

[5] = Antiproliferative activity against human adriamycin-resistant RPMI-8226-ADR cells assessed as inhibition of cell growth incubated for 72 hrs by cell-titer glo assay; assay type: functional, cell-based
CAMA-1 = assay: Antiproliferative activity against human CAMA-1 cells assessed as inhibition of cell growth incubated for 72 hrs by cell-titer glo assay; assay type: functional, cell-based; details: CAMA-1, 72 h; method in brief: as §1
SAOS-2 = assay: Antiproliferative activity against human SAOS-2 cells assessed as inhibition of cell growth incubated for 72 hrs by cell-titer glo assay; assay type: functional, cell-based; details: SAOS-2, 72 h; method in brief: as §2
DU-4475 = assay: Antiproliferative activity against human DU-4475 cells assessed as inhibition of cell growth incubated for 72 hrs by cell-titer glo assay; assay type: functional, cell-based; details: DU-4475, 72 h; method in brief: as §1
[6] = target: Dual specificity tyrosine-phosphorylation-regulated kinase 2 (Homo sapiens) (UniProt Q92630); assay: Inhibition of 6His-tagged recombinant full-length human DYRK2 expressed in baculovirus infected Sf21 cells assessed as residual activity at 1 uM relative to control
Chain of Dual specificity tyrosine-phosphorylation-regulated kinase 2 (Homo sapiens) (Q92630 whole entry): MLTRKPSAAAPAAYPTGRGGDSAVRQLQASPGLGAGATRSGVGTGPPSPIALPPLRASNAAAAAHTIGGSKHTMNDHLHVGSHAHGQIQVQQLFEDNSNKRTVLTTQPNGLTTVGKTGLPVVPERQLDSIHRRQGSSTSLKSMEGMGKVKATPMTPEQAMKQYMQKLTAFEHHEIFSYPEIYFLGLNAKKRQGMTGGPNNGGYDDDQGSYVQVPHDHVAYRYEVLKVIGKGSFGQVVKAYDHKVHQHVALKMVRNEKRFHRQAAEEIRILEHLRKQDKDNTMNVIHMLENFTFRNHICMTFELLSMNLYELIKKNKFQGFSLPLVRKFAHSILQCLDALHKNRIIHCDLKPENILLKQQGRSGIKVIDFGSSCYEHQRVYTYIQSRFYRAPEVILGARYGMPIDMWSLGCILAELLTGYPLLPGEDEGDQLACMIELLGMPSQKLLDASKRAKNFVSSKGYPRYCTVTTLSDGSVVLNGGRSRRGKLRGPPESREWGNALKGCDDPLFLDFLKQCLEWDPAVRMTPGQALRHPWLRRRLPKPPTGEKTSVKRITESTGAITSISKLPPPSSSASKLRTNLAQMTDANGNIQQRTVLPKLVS

PC-3 = assay: Antiproliferative activity against human PC-3 cells assessed as inhibition of cell growth incubated for 72 hrs by cell-titer glo assay; assay type: functional, cell-based; details: PC-3, 72 h; method in brief: as §2
[7] = target: High affinity nerve growth factor receptor (Homo sapiens, UniProt P04629); assay: Inhibition of TRKA (unknown origin) in presence of [gamma-33P]ATP
Chain of High affinity nerve growth factor receptor (P04629 whole entry): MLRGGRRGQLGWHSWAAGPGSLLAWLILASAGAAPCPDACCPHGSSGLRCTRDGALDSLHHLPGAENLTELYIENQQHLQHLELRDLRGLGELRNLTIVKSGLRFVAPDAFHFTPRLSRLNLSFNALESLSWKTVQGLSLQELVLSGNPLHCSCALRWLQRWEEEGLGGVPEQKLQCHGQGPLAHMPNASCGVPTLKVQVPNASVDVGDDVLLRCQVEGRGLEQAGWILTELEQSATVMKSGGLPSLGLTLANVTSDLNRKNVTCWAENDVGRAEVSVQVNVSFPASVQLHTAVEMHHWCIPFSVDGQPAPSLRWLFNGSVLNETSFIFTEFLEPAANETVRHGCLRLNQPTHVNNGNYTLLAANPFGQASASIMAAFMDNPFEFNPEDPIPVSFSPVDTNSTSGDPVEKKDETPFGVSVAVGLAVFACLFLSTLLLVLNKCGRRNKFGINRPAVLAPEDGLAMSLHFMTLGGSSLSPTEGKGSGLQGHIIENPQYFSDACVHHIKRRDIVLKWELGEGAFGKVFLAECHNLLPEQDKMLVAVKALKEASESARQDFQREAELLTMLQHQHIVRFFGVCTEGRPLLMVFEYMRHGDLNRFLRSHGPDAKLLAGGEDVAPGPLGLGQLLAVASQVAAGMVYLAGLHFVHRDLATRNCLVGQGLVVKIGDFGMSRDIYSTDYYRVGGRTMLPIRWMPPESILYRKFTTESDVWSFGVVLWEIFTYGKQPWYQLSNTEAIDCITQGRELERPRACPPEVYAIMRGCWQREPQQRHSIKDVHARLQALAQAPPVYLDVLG

MeWo = assay: Antiproliferative activity against human MeWo cells assessed as inhibition of cell growth incubated for 72 hrs by cell-titer glo assay; assay type: functional, cell-based; method in brief: as §2
NCI-H1437 = assay: Antiproliferative activity against human NCI-H1437 cells assessed as inhibition of cell growth incubated for 72 hrs by cell-titer glo assay; assay type: functional, cell-based; details: NCI-H1437, 72 h; method in brief: as §2
[8] = target: Macrophage-stimulating protein receptor (Homo sapiens) (UniProt Q04912); assay: Inhibition of N-terminal GST-tagged recombinant human Ron (983 to end residues) expressed in baculovirus infected Sf21 cells assessed as residual activity at 1 uM relative to control
[9] = target: Serine/threonine-protein kinase Chk1 (Homo sapiens, UniProt O14757); assay: Inhibition of CHK1 (unknown origin) in presence of [gamma-33P]ATP
Chain of Serine/threonine-protein kinase Chk1 (O14757 whole entry): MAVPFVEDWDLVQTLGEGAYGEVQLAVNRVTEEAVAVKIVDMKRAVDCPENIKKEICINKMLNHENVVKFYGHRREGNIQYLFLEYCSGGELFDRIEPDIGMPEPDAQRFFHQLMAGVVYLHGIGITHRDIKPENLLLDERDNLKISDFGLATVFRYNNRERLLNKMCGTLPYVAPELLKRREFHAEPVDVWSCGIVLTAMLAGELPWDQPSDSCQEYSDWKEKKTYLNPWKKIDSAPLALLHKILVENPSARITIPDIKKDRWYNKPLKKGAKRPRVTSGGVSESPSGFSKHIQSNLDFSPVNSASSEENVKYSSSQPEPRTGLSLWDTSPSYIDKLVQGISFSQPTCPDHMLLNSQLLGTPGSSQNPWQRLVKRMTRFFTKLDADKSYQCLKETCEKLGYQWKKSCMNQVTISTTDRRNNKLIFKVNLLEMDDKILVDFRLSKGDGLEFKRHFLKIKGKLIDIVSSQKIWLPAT

[10] = target: Serine/threonine-protein kinase TBK1 (Homo sapiens) (UniProt Q9UHD2); assay: Inhibition of N-terminal His6-tagged recombinant full-length human TBK1 expressed in baculovirus infected Sf21 cells assessed as residual activity at 1 uM relative to control
Chain of Serine/threonine-protein kinase TBK1 (Homo sapiens) (Q9UHD2 whole entry): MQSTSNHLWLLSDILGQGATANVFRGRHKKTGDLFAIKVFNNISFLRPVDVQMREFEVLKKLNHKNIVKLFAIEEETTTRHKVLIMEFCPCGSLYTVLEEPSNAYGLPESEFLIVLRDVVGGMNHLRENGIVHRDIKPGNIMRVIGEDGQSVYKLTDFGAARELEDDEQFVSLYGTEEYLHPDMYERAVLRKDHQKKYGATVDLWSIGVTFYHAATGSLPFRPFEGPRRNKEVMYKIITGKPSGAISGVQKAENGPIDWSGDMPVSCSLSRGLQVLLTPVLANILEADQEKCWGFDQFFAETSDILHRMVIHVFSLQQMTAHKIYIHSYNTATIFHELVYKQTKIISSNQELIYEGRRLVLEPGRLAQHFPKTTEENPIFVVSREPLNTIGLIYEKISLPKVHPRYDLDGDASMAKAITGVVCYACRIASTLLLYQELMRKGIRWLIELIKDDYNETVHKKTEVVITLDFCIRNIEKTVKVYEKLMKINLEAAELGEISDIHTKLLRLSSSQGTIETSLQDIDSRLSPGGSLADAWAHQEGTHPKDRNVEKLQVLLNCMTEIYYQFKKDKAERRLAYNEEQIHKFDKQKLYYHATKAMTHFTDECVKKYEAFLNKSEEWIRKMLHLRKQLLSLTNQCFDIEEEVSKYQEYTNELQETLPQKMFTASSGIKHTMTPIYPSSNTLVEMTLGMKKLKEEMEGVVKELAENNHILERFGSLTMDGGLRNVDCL

[11] = target: Cyclin-dependent kinase 4/cyclin D1 (Homo sapiens, UniProt P11802); assay: Inhibition of CDK4/CycD1 (unknown origin) in presence of [gamma-33P]ATP; assay type: protein-complex assay
Chain of Cyclin-dependent kinase 4/cyclin D1 (P11802 whole entry): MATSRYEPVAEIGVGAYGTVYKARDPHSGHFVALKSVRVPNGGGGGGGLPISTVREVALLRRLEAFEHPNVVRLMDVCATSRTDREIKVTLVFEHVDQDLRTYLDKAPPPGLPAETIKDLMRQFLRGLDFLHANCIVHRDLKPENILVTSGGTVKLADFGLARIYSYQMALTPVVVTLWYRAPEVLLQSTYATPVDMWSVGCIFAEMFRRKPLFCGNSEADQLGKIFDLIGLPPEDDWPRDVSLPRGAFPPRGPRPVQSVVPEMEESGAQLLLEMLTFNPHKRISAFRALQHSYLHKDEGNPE
Chain of Cyclin-dependent kinase 4/cyclin D1 (P24385 whole entry, further chain): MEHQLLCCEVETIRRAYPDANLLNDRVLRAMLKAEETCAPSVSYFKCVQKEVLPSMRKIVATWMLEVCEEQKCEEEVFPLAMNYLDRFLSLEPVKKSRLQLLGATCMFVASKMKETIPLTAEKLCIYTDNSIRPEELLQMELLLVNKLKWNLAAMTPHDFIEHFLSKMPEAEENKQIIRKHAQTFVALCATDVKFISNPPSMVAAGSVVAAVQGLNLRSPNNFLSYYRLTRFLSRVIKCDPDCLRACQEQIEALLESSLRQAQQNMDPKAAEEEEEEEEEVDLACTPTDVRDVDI

[12] = Cmax in Sprague-Dawley rat at 10 mg/kg, po by LC-MS analysis; assay type: ADME, organism-based; details: in vivo
[13] = target: Ephrin type-B receptor 1 (Homo sapiens) (UniProt P54762); assay: Inhibition of N-terminal 6His-tagged recombinant human EphB1 (564 to end residues) expressed in baculovirus infected Sf21 cells assessed as residual activity at 1 uM relative to control
Chain of Ephrin type-B receptor 1 (Homo sapiens) (P54762 whole entry): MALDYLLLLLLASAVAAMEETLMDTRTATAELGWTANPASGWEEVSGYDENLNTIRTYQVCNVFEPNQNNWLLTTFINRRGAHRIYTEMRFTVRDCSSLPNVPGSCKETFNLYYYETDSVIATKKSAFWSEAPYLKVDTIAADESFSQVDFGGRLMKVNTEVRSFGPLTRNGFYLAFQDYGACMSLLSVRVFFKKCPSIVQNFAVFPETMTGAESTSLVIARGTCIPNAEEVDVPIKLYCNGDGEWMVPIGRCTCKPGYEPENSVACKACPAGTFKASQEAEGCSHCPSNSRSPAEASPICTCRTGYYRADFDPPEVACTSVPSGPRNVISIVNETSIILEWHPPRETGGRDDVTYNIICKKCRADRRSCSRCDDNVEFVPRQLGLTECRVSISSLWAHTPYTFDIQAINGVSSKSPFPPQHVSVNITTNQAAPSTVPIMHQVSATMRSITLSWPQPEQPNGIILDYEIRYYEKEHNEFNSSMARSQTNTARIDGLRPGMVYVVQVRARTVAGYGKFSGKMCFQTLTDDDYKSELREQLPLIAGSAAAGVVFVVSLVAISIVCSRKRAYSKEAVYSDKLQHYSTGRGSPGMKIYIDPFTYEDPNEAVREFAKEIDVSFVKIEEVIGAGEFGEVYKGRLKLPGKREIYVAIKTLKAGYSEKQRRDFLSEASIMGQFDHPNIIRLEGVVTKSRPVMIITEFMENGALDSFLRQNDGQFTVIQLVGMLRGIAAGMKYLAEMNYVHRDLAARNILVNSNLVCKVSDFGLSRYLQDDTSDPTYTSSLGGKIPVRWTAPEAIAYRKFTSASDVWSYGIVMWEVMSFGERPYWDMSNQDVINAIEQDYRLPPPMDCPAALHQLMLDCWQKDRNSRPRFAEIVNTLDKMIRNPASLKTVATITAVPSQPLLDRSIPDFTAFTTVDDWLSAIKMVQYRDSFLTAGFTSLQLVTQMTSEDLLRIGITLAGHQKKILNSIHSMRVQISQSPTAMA

Casein kinase 2 = Casein kinase 2 (Homo sapiens, UniProt P67870+P68400+P19784+Q8NEV1); assay: Inhibition of alpha-subunit N-terminal 6His- and beta-subunit N-terminal GST-tagged recombinant human CK2 expressed in baculovirus infected Sf21 cells assessed as residual activity at 1 uM relative to control
[14] = Antiproliferative activity against human Lovo/DX cells assessed as inhibition of cell growth incubated for 72 hrs by cell-titer glo assay; assay type: functional, cell-based
Method in brief: (§3)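 Cells seeded at 10,000–30,000/cm² (adherent) or 100,000/mL (nonadherent) in medium with 10% fetal calf serum; after 24 h, treated in duplicate with serial dilutions for 72 h. Viable cell number read by CellTiter-Glo luminescence; IC50 from sigmoidal fit; at least two independent experiments.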

A2780 [15] = assay: Induction of DNA damage in human A2780 cells assessed as H2AX phosphorylation at 0.5 to 1 uM incubated for 8 hrs by Western blotting analysis; assay type: functional, cell-based; details: dose 0.5-1 µM
IGROV-1 = assay: Antiproliferative activity against human IGROV-1 cells assessed as inhibition of cell growth incubated for 72 hrs by cell-titer glo assay; assay type: functional, cell-based; details: IGROV-1, 72 h; method in brief: as §3
[16] = target: Insulin-like growth factor 1 receptor (Homo sapiens) (UniProt P08069); assay: Inhibition of N-terminal 6His-tagged recombinant human IGF-1R (959 to end residues) expressed in baculovirus infected Sf21 cells assessed as residual activity at 1 uM relative to control
SK-N-MC = assay: Antiproliferative activity against human SK-N-MC cells assessed as inhibition of cell growth incubated for 72 hrs by cell-titer glo assay; assay type: functional, cell-based
MDA-MB-231 = assay: Antiproliferative activity against human MDA-MB-231 cells assessed as inhibition of cell growth incubated for 72 hrs by cell-titer glo assay; assay type: functional, cell-based; details: MDA-MB-231, 72 h; method in brief: as §3
EKVX = assay: Antiproliferative activity against human EKVX cells assessed as inhibition of cell growth incubated for 72 hrs by cell-titer glo assay; assay type: functional, cell-based; method in brief: as §1
[17] = Half-life in male cynomolgus monkey at 5 mg/kg, po by LC-MS analysis; assay type: ADME, organism-based, Macaca fascicularis; details: in vivo

Q: With `CN1CCN(c2ccc(OC(F)(F)F)c(Nc3ncc4c(n3)-c3c(c(C(N)=O)nn3CCO)CC4)c2)CC1` [ONVANSERTIB] as the compound, how does the IC50 [1] read?
A: The IC50 was 0.056 µM.

Q: And the Activity [2]?
A: The Activity was 89%.

Q: What about the AUC [3] of the same compound?
A: The AUC was 4.2 µM·h.

Q: And the IC50 (SW-403)?
A: The IC50 was 0.046 µM.

Q: And the Activity (A2780 [4])?
A: Its Activity is “Dose-Dependent Effect”.

Q: And the IC50 (SK-OV-3)?
A: The IC50 was 0.191 µM.

Q: What about the IC50 (NCI/ADR-RES) of the same compound?
A: Its IC50 is 1.21 µM.

Q: What about the IC50 [5] of the same compound?
A: The IC50 was 1.31 µM.

Q: And the IC50 (CAMA-1)?
A: The IC50 was 0.35 µM.

Q: And the IC50 (SAOS-2)?
A: Its IC50 is 0.045 µM.

Q: What about the IC50 (DU-4475) of the same compound?
A: Its IC50 is 0.047 µM.

Q: What about the Activity [6] of the same compound?
A: The Activity was 83%.

Q: And the IC50 (PC-3)?
A: The IC50 was 0.152 µM.

Q: What about the IC50 [7] of the same compound?
A: The IC50 was over 10 µM.

Q: What about the IC50 (MeWo) of the same compound?
A: Its IC50 is 0.237 µM.

Q: And the IC50 (NCI-H1437)?
A: The IC50 was 0.039 µM.

Q: And the Activity [8]?
A: The Activity was 42%.

Q: What about the IC50 [9] of the same compound?
A: The IC50 was over 10 µM.

Q: And the Activity [10]?
A: Its Activity is 96%.

Q: What about the IC50 [11] of the same compound?
A: The IC50 was over 10 µM.

Q: What about the Cmax [12] of the same compound?
A: The Cmax was 4.2 µM.

Q: What about the Activity [13] of the same compound?
A: Its Activity is 75%.

Q: And the Activity (Casein kinase 2)?
A: The Activity was 42%.

Q: What about the IC50 [14] of the same compound?
A: The IC50 was 1.72 µM.

Q: And the Activity (A2780 [15])?
A: Its Activity is “Active”.

Q: And the IC50 (IGROV-1)?
A: Its IC50 is 0.054 µM.

Q: What about the Activity [16] of the same compound?
A: Its Activity is 114%.

Q: And the IC50 (SK-N-MC)?
A: The IC50 was 0.073 µM.

Q: And the IC50 (MDA-MB-231)?
A: The IC50 was 0.172 µM.

Q: What about the IC50 (EKVX) of the same compound?
A: The IC50 was 0.196 µM.

Q: And the half-life [17]?
A: The half-life was 4.2 h.
